The list is not random: actives were taken first. Their share in the collection is about 10%.
Lmaj promast: Leishmania major promastigote growth inhibition, primary screen. inhibition, % at 10 µM. 200,000 compounds, 9% hits. Leishmania major promastigotes, resazurin fluorescence viability; in the data active means inhibition above about 50%;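 further: promastigotes grown with compound for 44 hours at 28 °C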
WT yeast gro inh: growth inhibition of WT strain, primary screen, mitochondrial fusion inhibitor project, WT and mutant strains, chemical genetic. AID 1362, 2008. inhibition, % at 10 µM. 190,000 compounds, 2.1% hits. mitochondrial fusion phenotypic screen; in the data active means inhibition above about 58%; tested in S. cerevisiae
Diaphorase act: compounds boosting diaphorase resazurin reduction – biochemical, uHTS, resorufin fluorescence, counter-screen for diaphorase-coupled primary assays, primary screen; Diaphorase/resazurin coupled assay, 16 min; stronger effect = higher value; 1 = vehicle wells, 0 = NADH-free wells; activation factor at 20 µM; 190,000 compounds, 0.005% hits; AID 1229, 2008;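 active means diaphorase activity raised at least twofold by the compound at 20 µM; inactive means activation factor below 2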
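Test system: Clostridium kluyveri diaphorase, purified enzyme. Buffer or medium: 50 mM HEPES pH 7.4 buffer plus MgCl2 and Tween 20. Also added: 0.114 mM NADH and 0.1 mM resazurin, final amounts. Dosing: compound 20 µM once, DMSO 1%. Schedule: 16 min enzyme reaction, ambient temperature. Detection: fluorescence of resorufin, 544 nm excitation, 590 nm emission.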
PMI act: activators of human PMI, primary screen, biochemical, fluorescence intensity, near-Km mannose 6-phosphate; Mannose-6-phosphate isomerase (Homo sapiens), P34949; purified human PMI, coupled resazurin fluorescence, 20 min; stronger effect = higher value; 1 = vehicle control, 0 substrate-free wells; activation factor at 20 µM; 190,000 compounds, 0.005% hits;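 active means activation factor of 2 or more at 20 µM, relative to plate controls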
Target sequence (P34949 whole entry, looked up): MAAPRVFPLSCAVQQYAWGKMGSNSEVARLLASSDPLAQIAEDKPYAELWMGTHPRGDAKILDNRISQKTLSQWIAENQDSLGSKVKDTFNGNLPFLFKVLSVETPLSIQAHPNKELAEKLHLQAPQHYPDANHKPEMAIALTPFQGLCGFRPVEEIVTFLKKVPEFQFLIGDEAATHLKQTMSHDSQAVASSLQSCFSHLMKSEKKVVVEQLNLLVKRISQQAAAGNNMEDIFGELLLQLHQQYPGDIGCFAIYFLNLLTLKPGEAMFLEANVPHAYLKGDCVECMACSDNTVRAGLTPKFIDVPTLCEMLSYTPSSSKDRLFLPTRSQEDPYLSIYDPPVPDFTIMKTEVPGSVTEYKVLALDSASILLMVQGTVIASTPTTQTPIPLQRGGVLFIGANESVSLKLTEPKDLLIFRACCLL
PMI act satM6P: human PMI activators, high substrate, primary screen, biochemical, fluorescence intensity, near-saturating mannose 6-phosphate; Mannose-6-phosphate isomerase (Homo sapiens), P34949; coupled PMI enzyme assay, resazurin fluorescence, 20 min; stronger effect = higher value; 1 = untreated enzyme, 0 = substrate-free blank; activation factor at 20 µM; 190,000 compounds, 0.34% hits; AID 1216, 2008;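 active means activation factor of 2 or more at 20 µM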
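Material: human phosphomannose isomerase with PGI, G6PDH, diaphorase coupling enzymes; amount: PMI at 15 ng/mL final; also added: Mannose-6-phosphate 1.0 mM (near-saturating) plus 0.22 mM NADP+; incubation: enzyme reaction with compound 20 min at room temperature; signal: resorufin fluorescence (Ex 544/Em 590 nm) from resazurin via diaphorase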
The depositor's hits bear a star; . = no result shown.

SMILES	Lmaj promast	WT yeast gro inh	Diaphorase act	PMI act	PMI act satM6P
Cc1ccc(-c2cc(-c3ccccc3)c(C#N)c(N)n2)o1	15	65*	0.7	1.1	1.6
O=C(N/N=C/c1ccc(O)cc1)Nc1cccc2nsnc12	54*	10	1.1	1	1
CS/C(N)=N/N=C/c1ccc([N+](=O)[O-])cc1	0	-12	1	1.6	2.5*
O=C1/C(=C/c2cccc([N+](=O)[O-])c2)CCc2ccccc21	95*	55	0.9	0.9	0.8
Cc1ccc(/C=N/NC(=O)CSc2nc3ccccc3c(=O)n2-c2ccccc2C)s1	14	4	0.7	1	0.9
CCCCCn1c(N2CCC(Cc3ccccc3)CC2)nc2c1c(=O)[nH]c(=O)n2C	99*	88*	.	.	.
Cc1ccc(NC(=O)c2ccc(NCC3CCCO3)c([N+](=O)[O-])c2)cc1Cl (centres undefined)	-2	-5	0.9	1	0.8
Cc1cc(C)n(-c2nc3ccccc3nc2N2CCN(S(=O)(=O)c3ccc4ccccc4c3)CC2)n1	54*	19	0.8	0.9	0.9
CC(=O)c1ccc(-n2c(C)ccc2-c2ccccc2)cc1	5	62*	0.9	1	1
COc1cccc(NC(=O)c2ccc(-c3ccc([N+](=O)[O-])cc3)o2)c1	-4	8	.	.	.
O=c1nc2s/c(=C\c3ccc(-c4ccccc4[N+](=O)[O-])o3)c(=O)n2nc1-c1ccccc1	-10	-2	0.3	1	0.5
c1ccc(CCCNCC2COc3ccccc3O2)cc1 (centres undefined)	91*	23	1	1	0.9
CC1CCc2c(sc3nc(CSc4n[nH]c(N)n4)[nH]c(=O)c23)C1 (centres undefined)	-1	0	0.8	1	0.9
C[C@H](NC(=O)c1ccccc1)C(=O)Nc1nc(-c2ccccn2)cs1	13	10	1	0.8	0.8
COc1ccc(C(NC(C)=O)c2cc(Cl)c3cccnc3c2O)cc1OC (centres undefined)	23	-8	0.3	0.6	0.4
OC(COc1ccc(CNCCc2ccccc2F)cc1)CN1CCCCC1 (centres undefined)	78*	2	1.1	1	1
Cc1c(C#N)c(N=CN(C)C)c(C(=O)c2ccc(Br)cc2)n1-c1ccc(Cl)cc1	100*	61*	0.8	0.9	0.9
O=C(CCC1CCCC1)NCCCN1CCOCC1	67*	-3	0.8	0.9	0.9
Cc1ccc(C2=NN=C(NC(=O)C(F)(F)F)SC2)cc1	10	7	0.9	0.4	0.8
COC(=O)c1ccc(CSc2nc3c(c(=O)n2-c2ccccc2)SCC3)o1	87*	-4	1.1	1	1
Cc1ccc(NC(=O)NNC(=O)c2snnc2C)cc1	-10	8	0.9	1	1
O=C(c1ccc([N+](=O)[O-])cc1)N(Cc1ccc(Br)cc1)N1C(=O)CCCC1=O	2	22	1	1.1	1.1
COc1ccc(N2CCN(C(=O)c3cccnc3)CC2)c([N+](=O)[O-])c1	1	-5	0.9	1	1
O=C1C(Cl)=C(NCCCN2CCOCC2)C(=O)N1CCc1ccccc1	97*	-3	0.9	0.8	0.9
CCc1ccc(NC(=O)C(=O)NCCOc2ccccc2Cl)cc1	4	10	1.1	1.1	0.9
SMILES	Lmaj promast	WT yeast gro inh	Diaphorase act	PMI act	PMI act satM6P
CCN(CC)C1CCCCC1NS(=O)(=O)c1ccc(Cl)cc1 (centres undefined)	-5	3	0.9	1	1
CCc1cccc(C)c1NC(=S)N(CCN(C)C)C(C)c1cccnc1 (centres undefined)	10	2	1	1	1
CC(C)(C)C1CCC(=NNC(=S)NCc2ccccc2)CC1 (centres undefined)	0	22	1	1.8	2*
Cc1ccc(-c2nn(-c3ccccc3)cc2CSC(=N)N)cc1	100*	81*	1.3	1	1
COc1ccc(C(=O)COC(=O)CCN=C2NS(=O)(=O)c3ccccc32)cc1OC	0	19	0.9	1.1	0.9
COc1ccc(/C=N/NC(=O)CN(CCc2ccccc2)S(=O)(=O)c2ccc(NC(C)=O)cc2)cc1OC	32	-15	0.8	0.9	1

Compound activity from PubChem.
